Results gathered from unrelated publications.
Compare with care: the assays were run in different laboratories.
Effect on: cell growth or viability

`C[C@H](Nc1ccc2c(c1)OCCn1cc(N3C(=O)OC[C@H]3C(F)F)nc1-2)C(N)=O` has an EC50 of 438 nM (MKN-1; ATP luminescence; 5 days).
With `CCCCCCCCCCCCCCCCCCOc1ccccc1CC(=O)OCC[N+]1(C)CCCC1` the inhibition was 31.9% (NCI-H322M; SRB; 10 µM).
`CCCC(=O)Nc1nc2cc(-c3ccc4ncn(Cc5ccccc5)c(=O)c4c3)ccc2s1` gave an IC50 of greater than 20000 nM (NCI-H1975; MTT; 72 h).
For `NCC(=O)Nc1ccccc1/N=c1\cc(-c2ccc3c(c2)OCCO3)oc2ccccc12`, the inhibition was 0.57% (NCI-H1975; CCK-8; 1 µM).
With `CCCCC(=O)Nc1ccc(-c2ccc3ncn(CCCC)c(=O)c3c2)cn1` the IC50 was 310 nM (NCI-H1975; CCK-8; 72 h).
For `O=C(Nc1ccccc1/N=c1\cc(-c2ccc3c(c2)OCCO3)oc2cc(F)ccc12)N1CCOCC1`, the inhibition was 2.35% (NCI-H1975; CCK-8; 1 µM).
`CCCCC(=O)Nc1ccc(-c2ccc3ncn(CCCF)c(=O)c3c2)cn1` gave an IC50 of 140 nM (NCI-H1975; CCK-8; 72 h).
`Cc1nc(NC(=O)N2CCC[C@H]2C(N)=O)sc1-c1ccnc(C(C)(C)C(F)(F)F)c1` has an EC50 of 2110 nM (MKN-1; ATP luminescence; 5 days).
`COc1ccc2/c(=N/c3ccccc3NC(=O)CN)cc(-c3ccc4c(c3)OCCO4)oc2c1` has an inhibition of 8.23% (NCI-H1975; CCK-8; 1 µM).
`COc1ccc(NC(=O)Nc2nc3cc(-c4ccc5ncn(Cc6ccccc6)c(=O)c5c4)ccc3s2)cc1` gave an IC50 of greater than 20000 nM (NCI-H1975; MTT; 72 h).
With `CCCCCCCCCCCCCCCCCCOc1ccc(CC(=O)OCC[N+]2(C)CCCCC2)cc1` the inhibition was 3.63% (NCI-H322M; SRB; 10 µM).
With `COc1cccc2c1C(=O)c1c(O)c3c(c(O)c1C2=O)C[C@@](O)(C(=O)CO)C[C@@H]3O[C@H]1C[C@H](N)[C@H](O)[C@H](C)O1` the IC50 was 67 nM (NCI-H1975; MTT; 72 h).
For `CCCCC(=O)Nc1ncc(-c2ccc3ncn(CCC)c(=O)c3c2)cn1`, the IC50 was 2870 nM (NCI-H1975; CCK-8; 72 h).
`CC(C)(C)[C@H](N)C(=O)Nc1ccccc1/N=c1\cc(-c2ccc3c(c2)OCO3)oc2ccccc12` has an inhibition of 3.21% (NCI-H1975; CCK-8; 1 µM).
The inhibition of `CCCCCCCCCCCCCCCCCCOc1cccc(CC(=O)OCC[N+](CC)(CC)CC)c1` is reported as 22.3% (NCI-H322M; SRB; 10 µM).
`CCCCC(=O)Nc1ccc(-c2ccc3ncn(CC#N)c(=O)c3c2)cn1` gave an IC50 of greater than 10000 nM (NCI-H1975; CCK-8; 72 h).
The IC50 of `O=C(Nc1cc(C(F)(F)F)cc(C(F)(F)F)c1)Nc1nc2cc(-c3ccc4ncn(Cc5ccccc5)c(=O)c4c3)ccc2s1` is reported as greater than 20000 nM (NCI-H1975; MTT; 72 h).
For `CCCCn1cnc2ccc(-c3ccc(NC(=O)Nc4ccc(OC(F)(F)F)cc4)nc3)cc2c1=O`, the IC50 was 470 nM (NCI-H1975; CCK-8; 72 h).
With `Oc1cccc(-c2nc(N3CCOCC3)c3oc4ncccc4c3n2)c1` the inhibition was 38% (NCI-H1975; CCK-8; 1 µM).
`CCCCn1cnc2ccc(-c3ccc(NC(=O)Nc4ccccc4)nc3)cc2c1=O` gave an IC50 of 2460 nM (NCI-H1975; CCK-8; 72 h).
`CCCCCCCCCCCCCCCCCCOc1ccccc1CC(=O)OCC[N+]1(C)CCCCC1` has an inhibition of 15.4% (NCI-H322M; SRB; 10 µM).
With `O=C(Nc1cccc(F)c1)Nc1nc2cc(-c3ccc4ncn(CCN5CCOCC5)c(=O)c4c3)ccc2s1` the IC50 was greater than 20000 nM (NCI-H1975; MTT; 72 h).
`NCCC(=O)Nc1cccc(/N=c2\cc(-c3ccc4c(c3)OCO4)oc3ccccc23)c1` gave an inhibition of 2.94% (NCI-H1975; CCK-8; 1 µM).
For `CC(=O)Nc1nc2cc(-c3ccc4ncn(Cc5ccccc5)c(=O)c4c3)ccc2s1`, the IC50 was greater than 20000 nM (NCI-H1975; MTT; 72 h).
`CCCCCCCCCCCCCCCCCCOc1ccc(CC(=O)OCC[N+](CC)(CC)CC)cc1` has an inhibition of 13.3% (NCI-H322M; SRB; 10 µM).
`CC(C)CCn1cnc2ccc(-c3ccc4sc(NC(=O)Nc5ccc(F)cc5)nc4c3)cc2c1=O` has an IC50 of 960 nM (NCI-H1975; MTT; 72 h).
With `NCC(=O)Nc1ccccc1/N=c1\cc(-c2ccc3c(c2)OCCO3)oc2cc(F)ccc12` the inhibition was 4.41% (NCI-H1975; CCK-8; 1 µM).
For `CCCCCCCCCCCCCCCCCCOc1cccc(CC(=O)OCCC[N+](C)(C)C)c1`, the inhibition was 4.07% (NCI-H322M; SRB; 10 µM).
`Cc1nc(Nc2ncc(C(=O)Nc3c(C)cccc3Cl)s2)cc(N2CC[C@H](O)C2)n1` gave an inhibition of 96% (Pfeiffer; ATP luminescence; 10 µM; 72 h).
The inhibition of `CCCCCCCCCCCCCCCCCCOc1ccc(CC(=O)OCC[N+]2(C)CCOCC2)cc1` is reported as 3.14% (NCI-H322M; SRB; 10 µM).
`CCCCn1cnc2ccc(-c3ccc(NC(C)=O)nc3)cc2c1=O` gave an IC50 of greater than 10000 nM (NCI-H1975; CCK-8; 72 h).
`CNCCC(=O)Nc1ccccc1/N=c1\cc(-c2ccc3nc(N)oc3c2)oc2ccccc12` gave an inhibition of 43% (NCI-H1975; CCK-8; 1 µM).
`CCCn1cnc2ccc(-c3ccc(N4CCCCC4=O)nc3)cc2c1=O` has an IC50 of greater than 10000 nM (NCI-H1975; CCK-8; 72 h).
`Cc1cc(C)cc(NC(=O)Nc2nc3cc(-c4ccc5ncn(Cc6ccccc6)c(=O)c5c4)ccc3s2)c1` has an IC50 of greater than 20000 nM (NCI-H1975; MTT; 72 h).
